Measurements reported in article PMC4002122 (Chemical Research in Toxicology, 2014).
“And” between values parts separate entries of the source, which are not always exact repeats. Equal values may be shown once.

Experiments:
Assay type in all cases: in vitro ADME
UGT1A9 = molecular target: T1, UGT1A9 (Homo sapiens, UniProt O60656); experiment: Steady state kinetics of glucuronidation by recombinant UGT1A9
T1 sequence (O60656 26-530): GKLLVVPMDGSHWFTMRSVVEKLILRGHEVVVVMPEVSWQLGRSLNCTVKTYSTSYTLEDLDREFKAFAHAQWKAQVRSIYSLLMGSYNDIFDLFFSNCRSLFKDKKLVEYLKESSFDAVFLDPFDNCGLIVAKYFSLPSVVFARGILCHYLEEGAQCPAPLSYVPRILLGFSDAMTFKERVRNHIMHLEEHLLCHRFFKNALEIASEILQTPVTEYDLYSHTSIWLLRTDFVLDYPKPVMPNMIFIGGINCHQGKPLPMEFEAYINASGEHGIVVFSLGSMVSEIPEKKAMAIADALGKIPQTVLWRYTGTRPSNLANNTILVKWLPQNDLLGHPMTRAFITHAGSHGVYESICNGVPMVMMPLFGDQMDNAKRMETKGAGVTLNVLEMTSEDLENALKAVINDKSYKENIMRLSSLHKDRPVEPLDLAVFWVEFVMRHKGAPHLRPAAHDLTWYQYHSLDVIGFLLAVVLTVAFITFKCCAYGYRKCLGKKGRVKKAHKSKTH

UGT1A7 = molecular target: T2, UGT1A7 (Homo sapiens, UniProt Q9HAW7); experiment: Steady state kinetics of glucuronidation by recombinant UGT1A7
T2 sequence (Q9HAW7 26-530): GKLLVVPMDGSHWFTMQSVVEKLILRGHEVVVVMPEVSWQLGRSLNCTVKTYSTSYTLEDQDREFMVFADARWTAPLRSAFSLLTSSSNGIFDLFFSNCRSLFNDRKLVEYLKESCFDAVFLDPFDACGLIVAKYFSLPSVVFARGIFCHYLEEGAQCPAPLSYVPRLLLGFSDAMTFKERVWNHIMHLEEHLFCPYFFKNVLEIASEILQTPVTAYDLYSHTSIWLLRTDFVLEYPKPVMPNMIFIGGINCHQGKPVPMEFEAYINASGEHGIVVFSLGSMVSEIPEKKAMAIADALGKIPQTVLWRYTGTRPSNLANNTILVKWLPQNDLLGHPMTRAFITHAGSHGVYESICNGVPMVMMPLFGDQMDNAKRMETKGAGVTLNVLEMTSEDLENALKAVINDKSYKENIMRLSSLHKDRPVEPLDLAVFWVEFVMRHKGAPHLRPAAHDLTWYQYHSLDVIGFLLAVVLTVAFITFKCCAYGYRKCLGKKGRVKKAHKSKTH

UGT1A10 = molecular target: T3, UGT1A10 (Homo sapiens, UniProt Q9HAW8); experiment: Steady state kinetics of glucuronidation by recombinant UGT1A10
T3 sequence (Q9HAW8 26-530): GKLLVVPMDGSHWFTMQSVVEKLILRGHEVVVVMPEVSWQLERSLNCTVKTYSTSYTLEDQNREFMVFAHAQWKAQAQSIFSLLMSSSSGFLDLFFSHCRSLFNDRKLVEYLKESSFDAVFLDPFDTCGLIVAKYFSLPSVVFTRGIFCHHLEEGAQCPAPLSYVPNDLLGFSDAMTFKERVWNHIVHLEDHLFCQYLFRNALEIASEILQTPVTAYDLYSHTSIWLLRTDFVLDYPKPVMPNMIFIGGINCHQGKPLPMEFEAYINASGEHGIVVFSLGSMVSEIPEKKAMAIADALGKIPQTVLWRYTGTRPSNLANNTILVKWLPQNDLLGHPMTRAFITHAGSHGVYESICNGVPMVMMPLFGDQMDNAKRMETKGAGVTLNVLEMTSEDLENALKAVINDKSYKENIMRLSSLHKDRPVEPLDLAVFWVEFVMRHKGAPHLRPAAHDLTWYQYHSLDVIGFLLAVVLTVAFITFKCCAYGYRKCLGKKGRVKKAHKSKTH

UGT2B7 = molecular target: T4, UGT2B7 (Homo sapiens, UniProt P16662); experiment: Screening of recombinant UGT2B7 for glucuronidation activity; conditions: 250 μM substrate, 5 μg protein, 60 min, 37 °C
T4 sequence (P16662 24-529): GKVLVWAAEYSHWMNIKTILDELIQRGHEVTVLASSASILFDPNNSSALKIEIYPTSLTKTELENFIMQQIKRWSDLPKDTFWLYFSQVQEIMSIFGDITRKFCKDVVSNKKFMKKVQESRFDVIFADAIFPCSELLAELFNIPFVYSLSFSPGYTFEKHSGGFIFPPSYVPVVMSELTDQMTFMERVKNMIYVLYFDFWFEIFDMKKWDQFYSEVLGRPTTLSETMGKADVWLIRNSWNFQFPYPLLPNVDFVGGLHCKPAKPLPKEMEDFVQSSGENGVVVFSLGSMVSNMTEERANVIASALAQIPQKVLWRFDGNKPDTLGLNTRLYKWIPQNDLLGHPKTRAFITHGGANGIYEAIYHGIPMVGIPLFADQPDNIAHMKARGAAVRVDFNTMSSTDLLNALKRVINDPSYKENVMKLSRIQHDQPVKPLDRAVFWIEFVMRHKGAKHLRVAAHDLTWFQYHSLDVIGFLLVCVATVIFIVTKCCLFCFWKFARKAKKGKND
Method in brief: (§1)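 UGT1A1, 1A3, 1A4 and 1A6–1A10 were His-tagged and expressed in baculovirus-infected Sf9 cells; UGT2B4, 2B7, 2B15 and 2B17 were commercial membranes run per supplier protocol. 5 μg membrane protein with 250 μM substrate, 2 mM UDP-GlcUA, Tris–HCl pH 7.4, MgCl2, saccharolactone, 2% DMSO; 37 °C, 60 min; no-substrate controls. Products measured by HPLC-UV/vis; β-glucuronidase hydrolysis separated O- from carboxyl glucuronides.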

UGT2B4 = molecular target: T5, UGT2B4 (Homo sapiens, UniProt P06133); experiment: Screening of recombinant UGT2B4 for glucuronidation activity; conditions: 250 μM substrate, 5 μg protein, 60 min, 37 °C
T5 sequence (P06133 24-528): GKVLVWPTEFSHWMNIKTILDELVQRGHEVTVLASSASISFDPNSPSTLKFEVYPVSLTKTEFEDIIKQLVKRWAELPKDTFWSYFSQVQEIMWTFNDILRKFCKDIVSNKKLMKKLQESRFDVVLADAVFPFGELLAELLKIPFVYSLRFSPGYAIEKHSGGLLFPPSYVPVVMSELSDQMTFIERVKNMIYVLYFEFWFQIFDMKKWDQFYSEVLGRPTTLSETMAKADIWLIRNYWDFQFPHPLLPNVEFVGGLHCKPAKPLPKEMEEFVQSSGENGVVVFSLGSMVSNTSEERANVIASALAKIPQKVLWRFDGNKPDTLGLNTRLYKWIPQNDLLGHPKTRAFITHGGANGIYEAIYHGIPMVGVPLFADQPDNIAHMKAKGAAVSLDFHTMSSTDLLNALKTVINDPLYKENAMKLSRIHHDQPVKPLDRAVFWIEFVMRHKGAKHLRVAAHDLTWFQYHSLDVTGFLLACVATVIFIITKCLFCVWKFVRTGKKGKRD
Method in brief: as §1

## COc1ccc(/C=C(/C(=O)O)c2cc(OC)c(OC)c(OC)c2)cc1O [NI-12a, (E)-3-(3-hydroxy-4-methoxyphenyl)-2-(3,4,5-trimethoxyphenyl)acrylic acid]
UGT1A9; COO-glucuronide
  NI-12a-COO-gluc formation: not produced
UGT1A9; NI-12a glucuronidation
  Vmax: 8.3 nm/mg protein/min
  catalytic efficiency, ratio Vmax/Km: 35 µL/min/mg
UGT1A9; NI-12a-O-gluc formation
  Vmax: 8.3 nmol/mg/min and 8.3 ± 0.52 nmol/mg/min
  kinetic model: Michaelis–Menten and M–M
UGT1A7; COO-glucuronide
  NI-12a-COO-gluc formation: not produced
UGT1A7; NI-12a-O-gluc formation
  kinetic model: uncompetitive substrate inhibition and USI
UGT1A7; NI-12a-O-gluc formation, USI model
  Ks: 242 ± 133 µM
UGT1A10; COO-glucuronide
  NI-12a-COO-gluc formation: not produced
UGT1A10; NI-12a-O-gluc formation
  kinetic model: Michaelis–Menten and M–M

## COc1ccc(C=Cc2cc(OC)cc(OC)c2/C=N/O)cc1 [NI-ST-05, (E)-2,4-dimethoxy-6-(4-methoxystyryl)benzaldehyde oxime]
UGT2B7
  glucuronidation activity (glucuronide formed): inactive
UGT2B4
  glucuronidation activity (glucuronide formed): inactive
UGT1A9; NI-ST-05–N–O-gluc formation
  kinetic model: did not fit any of the kinetic models tested
UGT1A9; human, pH 7.4
  Km at 60 min: < 5 µM
UGT1A7; N–O-glucuronide
  NI-ST-05–N–O-gluc formation: not produced
UGT1A10; C=N–O-glucuronidation of NI-ST-05
  Vmax: 0.65 nm/mg protein/min
UGT1A10; NI-ST-05–N–O-gluc formation
  Vmax: 0.65 ± 0.017 nmol/mg/min
  kinetic model: Hill
  n (Hill coefficient): 3.4

## COc1cc(/C=C/c2cc([N+](=O)[O-])c(O)c([N+](=O)[O-])c2)cc(OC)c1 [DNR-1, (E)-4-(3,5-dimethoxystyryl)-2,6-dinitrophenol]
UGT2B7
  glucuronidation activity (glucuronide formed): No activity
UGT2B4
  glucuronidation activity (glucuronide formed): No activity
